Source: ChEMBL document CHEMBL2150988, “Preparation and optimization of new 4-(morpholin-4-yl)-(6-oxo-1,6-dihydropyrimidin-2-yl)amide derivatives as PI3Kβ inhibitors” (Bioorg Med Chem Lett, 2012)
Converted amounts (≈) assume the structure as drawn.

Columns and labels:
[1] = Drug metabolism in human liver microsomes after 20 mins; type: ADME, Microsome; conditions: read-out: Drug metabolism
Procedure, shortened: (§1)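 Liver microsomes (human or mouse) incubated with compound for 20 min; %lability reported as % of compound metabolized.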

[2] = target: Phosphatidylinositol 4,5-bisphosphate 3-kinase catalytic subunit gamma isoform (Homo sapiens, UniProt P48736); assay: Inhibition of PI3Kgamma
[3] = Inhibition of Akt phosphorylation at S473 in PTEN deficient human PC3 cells; type: cell-based; conditions: PC-3
[4] = Equilibrium solubility of the compound in phosphate buffer at pH 7.4 after 16 hrs by HPLC analysis; type: physicochemical
[5] = target: T1, Phosphatidylinositol 4,5-bisphosphate 3-kinase catalytic subunit delta isoform (Homo sapiens, UniProt O00329); assay: Inhibition of PI3Kdelta
T1 sequence (O00329 whole entry): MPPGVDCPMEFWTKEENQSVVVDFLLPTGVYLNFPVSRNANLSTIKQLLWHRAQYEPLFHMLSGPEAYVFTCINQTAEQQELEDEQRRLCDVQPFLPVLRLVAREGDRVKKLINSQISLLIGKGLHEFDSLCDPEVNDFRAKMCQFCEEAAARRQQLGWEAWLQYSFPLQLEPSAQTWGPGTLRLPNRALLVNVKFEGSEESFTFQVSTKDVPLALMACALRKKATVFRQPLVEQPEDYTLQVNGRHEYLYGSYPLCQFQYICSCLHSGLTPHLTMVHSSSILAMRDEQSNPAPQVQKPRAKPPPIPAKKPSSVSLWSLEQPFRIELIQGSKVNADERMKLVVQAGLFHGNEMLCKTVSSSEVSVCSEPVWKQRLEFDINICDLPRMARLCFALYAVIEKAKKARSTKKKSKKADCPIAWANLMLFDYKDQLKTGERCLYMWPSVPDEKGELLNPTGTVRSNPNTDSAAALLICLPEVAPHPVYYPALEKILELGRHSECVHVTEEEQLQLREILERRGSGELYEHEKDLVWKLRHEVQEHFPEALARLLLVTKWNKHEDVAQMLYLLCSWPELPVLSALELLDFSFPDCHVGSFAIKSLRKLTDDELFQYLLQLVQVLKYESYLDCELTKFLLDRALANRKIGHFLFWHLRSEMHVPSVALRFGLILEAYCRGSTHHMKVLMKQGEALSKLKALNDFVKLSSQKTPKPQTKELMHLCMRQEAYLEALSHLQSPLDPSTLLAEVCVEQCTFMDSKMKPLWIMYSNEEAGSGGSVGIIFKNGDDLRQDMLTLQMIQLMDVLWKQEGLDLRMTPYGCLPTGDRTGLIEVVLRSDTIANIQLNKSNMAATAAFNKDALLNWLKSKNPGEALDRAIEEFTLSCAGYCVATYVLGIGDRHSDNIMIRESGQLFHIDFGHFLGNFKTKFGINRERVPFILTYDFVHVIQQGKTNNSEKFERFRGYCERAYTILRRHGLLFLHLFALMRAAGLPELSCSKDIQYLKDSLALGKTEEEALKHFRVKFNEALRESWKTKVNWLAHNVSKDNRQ

[6] = target: Phosphatidylinositol 4,5-bisphosphate 3-kinase catalytic subunit alpha isoform (Homo sapiens, UniProt P42336); assay: Inhibition of PI3Kalpha
Cytochrome P450 3A4 = Cytochrome P450 3A4 (Homo sapiens, UniProt P08684); assay: Inhibition of human recombinant CYP3A4; type: ADME
[7] = Drug metabolism in mouse liver microsomes after 20 mins; type: ADME, Microsome; conditions: read-out: Drug metabolism; procedure, shortened: as §1
[8] = Apparent permeability across human Caco2/TC7 cells; type: ADME, cell-based; conditions: Caco-2
Procedure, shortened: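 Caco-2 TC7 clone monolayers; transport measured in both apical-to-basolateral and basolateral-to-apical directions, giving Papp (nm/s) and an efflux ratio.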

[9] = target: Phosphatidylinositol 4,5-bisphosphate 3-kinase catalytic subunit beta isoform (Homo sapiens, UniProt P42338); assay: Inhibition of PI3Kbeta
[10] = target: Serine/threonine-protein kinase mTOR (Homo sapiens, UniProt P42345); assay: Inhibition of mTOR
[11] = Efflux ratio of permeability […] in human Caco2/TC7 cells; type: ADME, cell-based
Procedure, shortened: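 Caco-2 TC7 clone cells grown as a monolayer; compound transport measured in both directions, apical to basolateral (A–B) and basolateral to apical (B–A); apparent permeability (Papp) read out, and efflux ratio derived from the two directional measurements.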

Phosphatidylinositol 4,5-bisphosphate 3-kinase catalytic subunit gamma isoform, sequence (P48736 whole entry, canonical isoform): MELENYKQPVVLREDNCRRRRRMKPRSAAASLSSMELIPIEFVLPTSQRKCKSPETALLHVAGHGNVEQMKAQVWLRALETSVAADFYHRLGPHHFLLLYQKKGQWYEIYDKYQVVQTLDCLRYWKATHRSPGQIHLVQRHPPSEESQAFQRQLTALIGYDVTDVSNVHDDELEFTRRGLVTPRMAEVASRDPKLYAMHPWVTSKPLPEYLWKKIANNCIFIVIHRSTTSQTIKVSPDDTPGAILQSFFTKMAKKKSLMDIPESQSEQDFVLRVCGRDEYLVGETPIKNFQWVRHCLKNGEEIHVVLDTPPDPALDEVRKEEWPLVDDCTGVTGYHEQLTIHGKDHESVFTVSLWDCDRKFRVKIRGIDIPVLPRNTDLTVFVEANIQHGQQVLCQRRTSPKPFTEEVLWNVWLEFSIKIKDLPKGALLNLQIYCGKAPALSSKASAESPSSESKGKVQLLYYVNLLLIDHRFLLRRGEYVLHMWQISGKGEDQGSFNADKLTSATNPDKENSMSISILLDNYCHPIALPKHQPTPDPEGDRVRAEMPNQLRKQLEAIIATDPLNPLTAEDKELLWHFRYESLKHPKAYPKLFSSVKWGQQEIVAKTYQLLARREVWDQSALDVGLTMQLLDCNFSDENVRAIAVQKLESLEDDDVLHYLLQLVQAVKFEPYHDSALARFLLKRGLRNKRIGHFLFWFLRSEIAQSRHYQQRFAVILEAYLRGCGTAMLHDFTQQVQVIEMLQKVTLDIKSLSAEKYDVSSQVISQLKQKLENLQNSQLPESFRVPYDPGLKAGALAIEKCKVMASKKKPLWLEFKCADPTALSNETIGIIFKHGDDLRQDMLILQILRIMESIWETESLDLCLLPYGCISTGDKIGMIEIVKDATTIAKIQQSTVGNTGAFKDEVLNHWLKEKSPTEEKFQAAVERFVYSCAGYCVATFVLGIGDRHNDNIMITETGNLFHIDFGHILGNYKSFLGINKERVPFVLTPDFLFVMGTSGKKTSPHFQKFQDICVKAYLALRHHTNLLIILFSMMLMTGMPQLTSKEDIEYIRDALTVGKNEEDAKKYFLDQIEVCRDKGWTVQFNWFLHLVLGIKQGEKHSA
Phosphatidylinositol 4,5-bisphosphate 3-kinase catalytic subunit beta isoform, sequence (P42338 whole entry, canonical isoform): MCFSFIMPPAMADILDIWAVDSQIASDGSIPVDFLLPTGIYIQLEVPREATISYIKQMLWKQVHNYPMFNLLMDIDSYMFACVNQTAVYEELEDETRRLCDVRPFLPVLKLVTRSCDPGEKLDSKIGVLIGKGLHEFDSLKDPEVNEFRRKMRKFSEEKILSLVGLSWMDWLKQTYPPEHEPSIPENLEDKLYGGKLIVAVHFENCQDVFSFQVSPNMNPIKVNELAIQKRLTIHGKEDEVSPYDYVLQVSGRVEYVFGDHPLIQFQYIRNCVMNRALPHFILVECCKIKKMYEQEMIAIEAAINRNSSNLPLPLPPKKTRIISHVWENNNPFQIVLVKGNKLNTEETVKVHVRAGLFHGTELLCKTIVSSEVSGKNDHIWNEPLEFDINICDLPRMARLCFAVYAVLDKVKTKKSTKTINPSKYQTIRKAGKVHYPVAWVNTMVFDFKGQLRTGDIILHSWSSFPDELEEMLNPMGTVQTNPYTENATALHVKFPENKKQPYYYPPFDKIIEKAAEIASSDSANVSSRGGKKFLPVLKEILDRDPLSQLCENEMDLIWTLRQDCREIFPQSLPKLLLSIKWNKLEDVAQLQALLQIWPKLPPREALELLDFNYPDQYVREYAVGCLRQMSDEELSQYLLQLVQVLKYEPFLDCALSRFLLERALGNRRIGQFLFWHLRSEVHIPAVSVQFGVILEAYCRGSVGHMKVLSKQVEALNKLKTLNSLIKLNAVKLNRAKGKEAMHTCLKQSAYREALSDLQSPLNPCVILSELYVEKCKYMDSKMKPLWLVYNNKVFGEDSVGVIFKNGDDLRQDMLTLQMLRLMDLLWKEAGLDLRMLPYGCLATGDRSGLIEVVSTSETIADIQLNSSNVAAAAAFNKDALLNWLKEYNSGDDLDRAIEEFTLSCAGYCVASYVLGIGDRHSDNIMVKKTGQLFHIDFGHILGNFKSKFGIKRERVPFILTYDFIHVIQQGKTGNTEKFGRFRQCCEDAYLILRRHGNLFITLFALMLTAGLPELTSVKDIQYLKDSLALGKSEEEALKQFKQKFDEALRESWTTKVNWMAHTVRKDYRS
Cytochrome P450 3A4, sequence (P08684 whole entry): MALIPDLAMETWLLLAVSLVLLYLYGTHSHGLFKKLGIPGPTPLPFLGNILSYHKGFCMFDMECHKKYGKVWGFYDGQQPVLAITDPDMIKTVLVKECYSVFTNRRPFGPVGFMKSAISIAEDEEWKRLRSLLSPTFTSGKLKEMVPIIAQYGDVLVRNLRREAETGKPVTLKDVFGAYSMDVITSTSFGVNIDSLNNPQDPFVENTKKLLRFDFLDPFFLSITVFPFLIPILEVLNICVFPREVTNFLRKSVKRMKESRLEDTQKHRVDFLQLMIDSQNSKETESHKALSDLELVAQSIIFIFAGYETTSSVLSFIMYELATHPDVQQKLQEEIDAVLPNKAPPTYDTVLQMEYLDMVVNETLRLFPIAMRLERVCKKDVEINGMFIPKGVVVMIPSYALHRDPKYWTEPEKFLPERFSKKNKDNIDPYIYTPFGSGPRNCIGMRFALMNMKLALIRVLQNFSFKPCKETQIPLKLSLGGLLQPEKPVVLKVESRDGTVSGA
Phosphatidylinositol 4,5-bisphosphate 3-kinase catalytic subunit alpha isoform, sequence (P42336 whole entry, canonical isoform): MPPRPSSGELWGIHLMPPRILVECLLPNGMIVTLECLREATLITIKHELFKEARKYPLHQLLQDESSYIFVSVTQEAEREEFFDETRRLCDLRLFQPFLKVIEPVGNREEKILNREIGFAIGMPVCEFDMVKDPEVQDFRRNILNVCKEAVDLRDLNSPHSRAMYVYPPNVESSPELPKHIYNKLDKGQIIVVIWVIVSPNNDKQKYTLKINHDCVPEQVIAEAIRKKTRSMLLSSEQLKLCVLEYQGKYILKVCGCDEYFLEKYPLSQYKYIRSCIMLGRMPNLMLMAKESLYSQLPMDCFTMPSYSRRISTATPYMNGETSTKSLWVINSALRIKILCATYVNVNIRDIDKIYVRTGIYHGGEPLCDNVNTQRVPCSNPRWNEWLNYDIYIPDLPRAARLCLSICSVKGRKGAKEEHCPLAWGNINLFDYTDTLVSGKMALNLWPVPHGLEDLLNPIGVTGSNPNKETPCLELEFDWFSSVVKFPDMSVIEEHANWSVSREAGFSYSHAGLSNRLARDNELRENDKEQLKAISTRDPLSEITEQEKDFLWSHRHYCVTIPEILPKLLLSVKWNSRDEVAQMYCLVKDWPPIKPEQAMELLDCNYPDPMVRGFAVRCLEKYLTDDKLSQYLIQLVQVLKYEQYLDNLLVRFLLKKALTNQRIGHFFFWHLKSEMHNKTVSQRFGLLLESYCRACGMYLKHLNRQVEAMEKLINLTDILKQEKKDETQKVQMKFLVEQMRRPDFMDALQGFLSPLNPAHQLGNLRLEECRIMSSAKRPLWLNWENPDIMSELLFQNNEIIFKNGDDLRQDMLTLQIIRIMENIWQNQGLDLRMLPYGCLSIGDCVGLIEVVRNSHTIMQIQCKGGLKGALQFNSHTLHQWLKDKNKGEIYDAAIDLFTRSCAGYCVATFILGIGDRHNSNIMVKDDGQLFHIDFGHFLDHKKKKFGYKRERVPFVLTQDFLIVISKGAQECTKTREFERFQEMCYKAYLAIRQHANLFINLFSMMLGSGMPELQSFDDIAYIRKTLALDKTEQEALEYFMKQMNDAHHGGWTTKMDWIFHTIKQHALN

metabolised at 20 min [1]	IC50 [2]	IC50 [3]	solubility thermodynamic at 16 h [4]	IC50 [5]	IC50 [6]	IC50 (Cytochrome P450 3A4)	metabolised at 20 min [7]	Papp [8]	IC50 [9]	IC50 [10]	Ratio [11]	Compound
43%	> 10 µM	100 nM	9 µM (≈ 3.14 µg/mL)	278 nM	2.55 µM	> 40 µM	22%	0.8 ×10⁻⁶ cm/s	33 nM			O=C(Cc1nc(N2CCOCC2)cc(=O)[nH]1)Nc1cccc(Cl)c1
	5.09 µM	1420 nM		2780 nM	2.27 µM				398 nM			O=C(Cc1nc(N2CCOCC2)cc(=O)[nH]1)Nc1ccc(Cl)cc1
44%	> 10 µM	68 nM	73 µM (≈ 22.9 µg/mL)			> 40 µM	4%	0.5 ×10⁻⁶ cm/s		> 10 µM		O=C(Cc1nc(N2CCOCC2)cc(=O)[nH]1)Nc1ccccc1
40%	6.71 µM	19 nM	3 µM (≈ 1.1 µg/mL)	137 nM	1.9 µM		14%	0.8 ×10⁻⁶ cm/s	2 nM			O=C(Cc1nc(N2CCOCC2)cc(=O)[nH]1)Nc1ccc(F)c(Cl)c1
	> 10 µM	110 nM		1470 nM	> 10 µM				244 nM			Cn1c(CC(=O)Nc2ccc(F)cc2)nc(N2CCOCC2)cc1=O
75%	> 10 µM	10 nM	6 µM (≈ 2.36 µg/mL)	189 nM	1.91 µM	> 40 µM	38%	1.4 ×10⁻⁶ cm/s	5 nM		26	O=C(Cc1nc(N2CCOCC2)cc(=O)[nH]1)Nc1cccc(Br)c1
	> 10 µM	1260 nM		3360 nM	4.35 µM				47 nM			O=C(Cc1nc(N2CCOCC2)cc(=O)[nH]1)Nc1ccc(F)c([N+](=O)[O-])c1
	> 10 µM	94 nM		2210 nM	7.61 µM				387 nM			Cn1c(CC(=O)Nc2ccc(F)c(Br)c2)nc(N2CCOCC2)cc1=O
	> 10 µM	586 nM		4270 nM	> 10 µM				236 nM			Cc1ccccc1NC(=O)Cc1nc(N2CCOCC2)cc(=O)[nH]1
24%	> 10 µM	31 nM	45 µM (≈ 15 µg/mL)	86 nM	2.87 µM	> 40 µM	27%	0.6 ×10⁻⁶ cm/s	13 nM			O=C(Cc1nc(N2CCOCC2)cc(=O)[nH]1)Nc1ccc(F)cc1
71%	> 10 µM	98 nM	33 µM (≈ 12 µg/mL)	148 nM	3.46 µM	> 40 µM	28%	0.2 ×10⁻⁶ cm/s	3 nM			COc1cc(NC(=O)Cc2nc(N3CCOCC3)cc(=O)[nH]2)ccc1F
	> 10 µM	1740 nM		4650 nM	8.14 µM				175 nM			COC(=O)c1cc(NC(=O)Cc2nc(N3CCOCC3)cc(=O)[nH]2)ccc1F
55%	> 10 µM	74 nM		1110 nM	6.22 µM		21%		81 nM			O=C(Cc1nc(N2CCOCC2)cc(=O)[nH]1)Nc1cccc(F)c1
	> 10 µM	349 nM		2450 nM	> 10 µM				142 nM			O=C(Cc1nc(N2CCOCC2)cc(=O)[nH]1)Nc1ccccc1F
76%	> 10 µM	47 nM	38 µM (≈ 13.1 µg/mL)	611 nM	2.37 µM	> 40 µM	47%	0.3 ×10⁻⁶ cm/s	15 nM			COc1cccc(NC(=O)Cc2nc(N3CCOCC3)cc(=O)[nH]2)c1
	> 10 µM	100 nM		1770 nM	8.51 µM				262 nM			Cn1c(CC(=O)Nc2ccc(F)c(F)c2)nc(N2CCOCC2)cc1=O
	> 10 µM	340 nM		4290 nM	> 10 µM				469 nM			Cn1c(CC(=O)Nc2ccccc2)nc(N2CCOCC2)cc1=O
25%	> 10 µM	55 nM	3 µM (≈ 1.05 µg/mL)	135 nM	3.84 µM		11%	0.8 ×10⁻⁶ cm/s	53 nM			O=C(Cc1nc(N2CCOCC2)cc(=O)[nH]1)Nc1ccc(F)c(F)c1
42%	6.61 µM	38 nM	5 µM (≈ 2.06 µg/mL)	297 nM	4.14 µM	> 40 µM	18%	0.8 ×10⁻⁶ cm/s	26 nM			O=C(Cc1nc(N2CCOCC2)cc(=O)[nH]1)Nc1ccc(F)c(Br)c1
91%	8.01 µM	71 nM	3 µM (≈ 1.04 µg/mL)	63 nM	0.831 µM	> 40 µM	60%	0.6 ×10⁻⁶ cm/s	6 nM			Cc1cc(NC(=O)Cc2nc(N3CCOCC3)cc(=O)[nH]2)ccc1F
80%	7.07 µM	45 nM	3 µM (≈ 0.985 µg/mL)	164 nM	0.626 µM		54%	1.4 ×10⁻⁶ cm/s	17 nM			Cc1cccc(NC(=O)Cc2nc(N3CCOCC3)cc(=O)[nH]2)c1
	> 10 µM	100 nM		2400 nM	> 10 µM				104 nM			COc1cc(NC(=O)Cc2nc(N3CCOCC3)cc(=O)n2C)ccc1F
